# Experimental data published in publication PMC3546530 (Cancer prevention research (Philadelphia, Pa.), 2012).
# Like-named read-outs stand apart in the source and are kept apart here.
# How the values were obtained:
# [1] = molecular target: purified ovine COX-1 (Ovis aries, UniProt P05979); experiment: COX-1 colorimetric activity assay; format: biochemical
# [2] = system: total cAMP hydrolysis in HT-29 whole-cell lysates; experiment: cAMP PDE activity in tumor cell lysate; format: biochemical, human; conditions: read-out: total cAMP hydrolysis IC50; HT-29 whole-cell lysate
# In short: (§1)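 HT-29 cells were lysed in PDE activity buffer (20 mmol/L Tris-acetate, 5 mmol/L Mg acetate, 1 mmol/L EGTA, 1.0% Triton X-100, 50 mmol/L NaF, protease inhibitors, pH 7.4). Lysate protein was titrated to the mid portion of the activity curve.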
# [3] = system: LPS-stimulated U937 promonocytic cells; experiment: PGE2 production assay; format: cell-based, human
# In short: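 U937 promonocytic cells were differentiated with 10 nmol/L PMA for 48 h, washed, and plated at 1.0 × 10^6 cells per well to adhere overnight. They were stimulated with 10 μg/mL LPS and treated with test compound for 24 h. PGE2 in supernatants was measured by HTRF competitive FRET between a PGE2–d2 conjugate and an anti-PGE2 antibody.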
# [4] = system: HCT 116 colon tumor cells; experiment: Apoptosis assay; format: cell-based, human; conditions: 24 hours, vehicle 3%
# In short: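 HCT 116 cells were seeded at 1 × 10^6 per 10-cm dish and grown 48 h, then treated with test compound or vehicle for 24 h. Floating and attached cells were pooled, fixed in 10% neutral buffered formalin on ice for 15 min, and stained for DNA strand breaks by APO-BrdU TUNEL with AlexaFluor-488. TUNEL-positive cells were counted by flow cytometry, ≥5,000 events, in triplicate.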
# [5] = system: total cGMP hydrolysis in HT-29 whole-cell lysates; experiment: cGMP PDE activity in tumor cell lysate; format: biochemical, human; conditions: read-out: total cGMP hydrolysis IC50; HT-29 whole-cell lysate
# In short: as §1
# [6] = system: HT-29, SW480, and HCT 116 colon tumor cell lines; experiment: Growth assay; format: cell-based; conditions: Homo sapiens, 72 h, read-out: growth inhibition IC50
# In short: (§2)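 Colon tumor cells were kept in RPMI-1640 with 5% FBS and 4 mmol/L glutamine at 37° C, 5% CO2. They were plated at 5,000 per well, left to adhere overnight, and exposed for 72 h to a 2-log range of test compound. Viability was measured as ATP content by CellTiter-Glo, relative to vehicle.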
# [7] = system: β-catenin in HCT 116 cells; experiment: β-Catenin levels; format: cell-based, human; conditions: HCT 116, 100 μmol/L
# In short: (§3)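 Cells were lysed in ice-cold membrane lysis buffer (Triton X-100, MgCl2, KCl, DTT, HEPES, NaF, protease inhibitors) or in nuclear lysis buffer (HEPES, NaCl, EDTA, 25% glycerol). Nuclear lysates were kept at 4° C with vortexing every 5 min for 1 h, then centrifuged. Protein was measured by Lowry, separated by 12% SDS-PAGE and moved to nitrocellulose. Blots were blocked in 5% BSA/0.05% Tween 20, probed with primary antibody overnight at 4° C and HRP secondary for 1 h, and read by ECL.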
# [8] = system: tumor cell growth; conditions: cited from earlier work
# [9] = system: PDE5; conditions: cited from earlier work
# [10] = molecular target: PDE1C (Homo sapiens, UniProt Q14123); experiment: Recombinant PDE isozyme assay; format: biochemical
# In short: (§4)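 Purified recombinant human PDE isozymes were assayed by IMAP fluorescence polarization, in which binding of hydrolysed nucleotide to immobilised metal complexes raises polarization.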
# [11] = molecular target: PDE7A (Homo sapiens, UniProt Q13946); experiment: Recombinant PDE isozyme assay; format: biochemical
# In short: as §4
# [12] = molecular target: PDE5A (purified recombinant PDE5) (Homo sapiens, UniProt O76074); experiment: Recombinant PDE isozyme assay; format: biochemical
# In short: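 IMAP fluorescence polarization assay run on recombinant enzyme per kit instructions. Substrates: TAMRA-cGMP or fluorescein-cAMP, each at 50 nmol/L final. Hydrolysed cyclic nucleotide binds immobilized metal coordination complexes, raising polarization.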
# [13] = molecular target: PDE9A (Homo sapiens, UniProt O76083); experiment: Recombinant PDE isozyme assay; format: biochemical
# In short: as §4
# [14] = system: intracellular cGMP in HEK293 cells; experiment: Intracellular cGMP levels; format: cell-based, human; conditions: HEK293, 50 μmol/L SNP plus 1, 3, or 10 μmol/L compound
# [15] = molecular target: PDE2A (Homo sapiens, UniProt O00408); experiment: Recombinant PDE isozyme assay; format: biochemical
# [16] = system: cleaved caspase-3 in HT-29 cells; experiment: Caspase-3 cleavage; format: cell-based, human; conditions: HT-29, 10 μmol/L
# In short: as §3
# [17] = system: normal fetal human colonocytes (FHC); experiment: Growth assay; format: cell-based
# [18] = system: β-catenin–mediated Tcf transcriptional activity in HCT 116 cells; experiment: TOP/FOP-flash Tcf luciferase reporter assay; format: cell-based, human; conditions: HCT 116, 24 hours
# In short: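 HCT 116 cells in 24-well plates were cotransfected with 0.1 μg TOP-flash (wild-type Tcf sites) or FOP-flash (mutated sites, nonspecific control) plus 0.1 μg β-galactosidase vector. After 24 h treatment with test compound, luciferase activity was measured and normalised to β-galactosidase activity.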
# [19] = system: HCT 116 colon tumor cells; experiment: Growth assay; format: cell-based; conditions: Homo sapiens, HCT-116, read-out: growth inhibition IC50
# In short: as §2
# [20] = system: PKG (VASP phosphorylation) in HT-29 cells; experiment: PKG activation; format: cell-based, human; conditions: HT-29, 5 μmol/L; remained elevated for 5 hours
# [21] = molecular target: PDE11A (Homo sapiens, UniProt Q9HCR9); experiment: Recombinant PDE isozyme assay; format: biochemical
# In short: as §4
# [22] = system: survivin in HT-29 cells; experiment: Survivin expression; format: cell-based, human; conditions: 10 μmol/L, slightly longer duration than β-catenin decrease
# In short: as §3
# [23] = molecular target: PDE1A (Homo sapiens, UniProt P54750); experiment: Recombinant PDE isozyme assay; format: biochemical
# In short: as §4
# [24] = molecular target: PDE1B (Homo sapiens, UniProt Q01064); experiment: Recombinant PDE isozyme assay; format: biochemical
# In short: as §4
# [25] = system: nuclear β-catenin in HT-29 cells; experiment: Nuclear β-catenin levels; format: cell-based, human
# In short: as §3
# [26] = molecular target: PDE4B (Homo sapiens, UniProt Q07343); experiment: Recombinant PDE isozyme assay; format: biochemical
# In short: as §4
# [27] = molecular target: PDE3A (Homo sapiens, UniProt Q14432); experiment: Recombinant PDE isozyme assay; format: biochemical
# In short: as §4
# [28] = system: HCT 116 colon tumor cells; experiment: Proliferation assay; format: cell-based; conditions: Homo sapiens, HCT-116, 24 h, read-out: inhibition of cell proliferation
# In short: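 HCT 116 cells were seeded at 1.5 × 10^6 per 10-cm dish overnight, then serum-starved for 24 h. Test compound or vehicle (0.1% DMSO) was added in RPMI-1640 with 5% serum for 4 h, followed by 16 μmol/L EdU (final) for a further 18 h. EdU incorporation was read with Click-iT Alexa Fluor 488 by flow cytometry, ≥5,000 events, in triplicate.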
# [29] = molecular target: PDE3B (Homo sapiens, UniProt Q13370); experiment: Recombinant PDE isozyme assay; format: biochemical
# In short: as §4
# [30] = system: HT-29 colon tumor cells; experiment: Growth assay; format: cell-based; conditions: Homo sapiens, HT-29, read-out: growth inhibition IC50
# In short: as §2
# [31] = molecular target: PDE6C (Homo sapiens, UniProt P51160); experiment: Recombinant PDE isozyme assay; format: biochemical
# In short: as §4
# [32] = molecular target: PDE8A (Homo sapiens, UniProt O60658); experiment: Recombinant PDE isozyme assay; format: biochemical
# In short: as §4
# [33] = molecular target: purified ovine COX-2 (Ovis aries, UniProt P79208); experiment: COX-2 colorimetric activity assay; format: biochemical
# PDE1A, sequence (P54750 whole entry): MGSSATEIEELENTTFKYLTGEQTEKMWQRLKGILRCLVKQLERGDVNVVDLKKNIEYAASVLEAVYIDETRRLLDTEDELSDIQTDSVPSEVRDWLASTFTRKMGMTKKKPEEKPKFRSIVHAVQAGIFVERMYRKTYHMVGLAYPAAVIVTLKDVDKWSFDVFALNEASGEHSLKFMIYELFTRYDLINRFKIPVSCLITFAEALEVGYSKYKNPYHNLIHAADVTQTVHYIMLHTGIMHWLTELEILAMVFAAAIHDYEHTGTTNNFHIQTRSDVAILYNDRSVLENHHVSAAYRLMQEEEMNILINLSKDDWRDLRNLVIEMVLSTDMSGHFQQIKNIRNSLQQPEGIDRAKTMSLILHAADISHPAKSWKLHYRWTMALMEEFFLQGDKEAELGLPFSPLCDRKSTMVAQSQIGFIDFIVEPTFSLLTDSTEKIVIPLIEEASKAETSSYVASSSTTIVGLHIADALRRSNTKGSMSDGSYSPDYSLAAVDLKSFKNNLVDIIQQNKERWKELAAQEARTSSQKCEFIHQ
# PDE2A, sequence (O00408 whole entry): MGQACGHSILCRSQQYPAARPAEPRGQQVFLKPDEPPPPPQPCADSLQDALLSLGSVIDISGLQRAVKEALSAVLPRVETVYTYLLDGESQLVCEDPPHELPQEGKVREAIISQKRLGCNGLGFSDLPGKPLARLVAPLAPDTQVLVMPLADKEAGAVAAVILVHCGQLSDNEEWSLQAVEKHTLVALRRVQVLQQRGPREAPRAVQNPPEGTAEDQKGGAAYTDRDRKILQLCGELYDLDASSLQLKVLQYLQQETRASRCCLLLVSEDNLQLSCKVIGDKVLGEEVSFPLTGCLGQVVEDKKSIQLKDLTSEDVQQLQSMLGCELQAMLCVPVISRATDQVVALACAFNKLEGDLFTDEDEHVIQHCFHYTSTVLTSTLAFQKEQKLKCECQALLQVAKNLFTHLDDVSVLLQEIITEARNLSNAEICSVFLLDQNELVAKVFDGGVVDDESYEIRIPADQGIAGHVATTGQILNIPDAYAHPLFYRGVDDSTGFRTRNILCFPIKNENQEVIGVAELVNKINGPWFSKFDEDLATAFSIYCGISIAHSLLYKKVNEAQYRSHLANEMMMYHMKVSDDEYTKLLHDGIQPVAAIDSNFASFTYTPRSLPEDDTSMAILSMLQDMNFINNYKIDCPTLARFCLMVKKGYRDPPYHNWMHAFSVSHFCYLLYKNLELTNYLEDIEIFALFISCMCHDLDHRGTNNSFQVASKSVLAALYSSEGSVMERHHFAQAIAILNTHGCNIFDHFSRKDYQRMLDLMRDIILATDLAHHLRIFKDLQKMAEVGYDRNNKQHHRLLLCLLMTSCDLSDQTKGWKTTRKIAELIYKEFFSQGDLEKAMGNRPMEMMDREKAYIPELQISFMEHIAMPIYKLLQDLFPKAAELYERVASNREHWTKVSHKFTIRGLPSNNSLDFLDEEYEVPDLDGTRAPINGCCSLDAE
# PDE1C, sequence (Q14123 whole entry): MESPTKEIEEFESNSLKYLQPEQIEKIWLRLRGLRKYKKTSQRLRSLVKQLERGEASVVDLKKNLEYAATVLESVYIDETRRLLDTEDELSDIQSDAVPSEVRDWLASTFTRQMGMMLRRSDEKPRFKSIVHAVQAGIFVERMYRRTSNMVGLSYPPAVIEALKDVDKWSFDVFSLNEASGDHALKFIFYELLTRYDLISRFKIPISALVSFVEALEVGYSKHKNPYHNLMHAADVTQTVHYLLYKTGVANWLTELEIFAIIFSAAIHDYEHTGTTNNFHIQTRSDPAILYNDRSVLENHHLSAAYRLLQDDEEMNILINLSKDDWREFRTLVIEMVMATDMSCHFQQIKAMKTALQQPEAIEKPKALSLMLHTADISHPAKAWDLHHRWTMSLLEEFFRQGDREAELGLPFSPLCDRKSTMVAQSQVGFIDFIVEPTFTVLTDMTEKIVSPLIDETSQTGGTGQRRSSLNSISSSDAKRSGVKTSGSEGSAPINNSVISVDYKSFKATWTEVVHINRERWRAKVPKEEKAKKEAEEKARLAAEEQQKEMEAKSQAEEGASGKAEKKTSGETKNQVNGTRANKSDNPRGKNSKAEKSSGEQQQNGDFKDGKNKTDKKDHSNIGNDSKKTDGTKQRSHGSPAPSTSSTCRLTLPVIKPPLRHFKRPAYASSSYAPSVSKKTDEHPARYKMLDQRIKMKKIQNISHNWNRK
# purified ovine COX-1, sequence (P05979 25-600): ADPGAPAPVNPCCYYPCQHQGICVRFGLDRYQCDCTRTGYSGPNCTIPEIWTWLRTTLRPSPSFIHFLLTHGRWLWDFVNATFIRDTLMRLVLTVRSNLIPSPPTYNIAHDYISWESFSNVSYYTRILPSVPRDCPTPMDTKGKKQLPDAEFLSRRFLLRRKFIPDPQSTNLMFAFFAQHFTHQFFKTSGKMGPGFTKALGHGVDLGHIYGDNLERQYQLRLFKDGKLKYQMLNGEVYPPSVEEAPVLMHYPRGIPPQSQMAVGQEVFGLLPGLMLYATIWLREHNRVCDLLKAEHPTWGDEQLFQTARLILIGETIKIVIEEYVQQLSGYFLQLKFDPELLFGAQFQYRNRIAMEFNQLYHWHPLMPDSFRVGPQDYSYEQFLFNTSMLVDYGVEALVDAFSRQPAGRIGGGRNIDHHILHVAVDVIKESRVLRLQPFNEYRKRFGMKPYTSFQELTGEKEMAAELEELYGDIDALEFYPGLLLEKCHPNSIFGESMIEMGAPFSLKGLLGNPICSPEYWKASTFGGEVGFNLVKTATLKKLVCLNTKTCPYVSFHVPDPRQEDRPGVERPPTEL
# PDE11A, sequence (Q9HCR9 whole entry): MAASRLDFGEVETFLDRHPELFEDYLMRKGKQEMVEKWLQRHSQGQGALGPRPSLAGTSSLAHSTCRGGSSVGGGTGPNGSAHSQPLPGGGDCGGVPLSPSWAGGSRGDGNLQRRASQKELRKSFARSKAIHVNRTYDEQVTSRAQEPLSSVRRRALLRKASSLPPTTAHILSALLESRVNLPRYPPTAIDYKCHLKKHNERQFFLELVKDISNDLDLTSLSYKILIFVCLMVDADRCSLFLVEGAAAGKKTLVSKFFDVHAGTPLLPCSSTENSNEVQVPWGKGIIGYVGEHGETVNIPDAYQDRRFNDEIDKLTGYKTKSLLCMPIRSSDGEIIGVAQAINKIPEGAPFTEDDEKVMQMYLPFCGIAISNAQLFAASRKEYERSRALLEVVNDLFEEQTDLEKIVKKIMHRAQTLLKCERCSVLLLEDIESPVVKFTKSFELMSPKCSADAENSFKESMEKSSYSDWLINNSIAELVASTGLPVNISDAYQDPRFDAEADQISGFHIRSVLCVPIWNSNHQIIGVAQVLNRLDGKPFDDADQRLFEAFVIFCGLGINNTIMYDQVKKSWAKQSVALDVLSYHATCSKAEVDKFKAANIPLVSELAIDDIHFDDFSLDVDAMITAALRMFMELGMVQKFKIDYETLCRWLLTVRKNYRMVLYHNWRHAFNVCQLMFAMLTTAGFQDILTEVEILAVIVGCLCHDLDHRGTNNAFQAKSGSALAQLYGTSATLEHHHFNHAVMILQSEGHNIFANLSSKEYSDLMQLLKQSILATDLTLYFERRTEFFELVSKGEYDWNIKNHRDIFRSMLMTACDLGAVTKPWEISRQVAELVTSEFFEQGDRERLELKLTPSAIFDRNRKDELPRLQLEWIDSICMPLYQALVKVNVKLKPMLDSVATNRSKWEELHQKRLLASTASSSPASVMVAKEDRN
# PDE1B, sequence (Q01064 whole entry): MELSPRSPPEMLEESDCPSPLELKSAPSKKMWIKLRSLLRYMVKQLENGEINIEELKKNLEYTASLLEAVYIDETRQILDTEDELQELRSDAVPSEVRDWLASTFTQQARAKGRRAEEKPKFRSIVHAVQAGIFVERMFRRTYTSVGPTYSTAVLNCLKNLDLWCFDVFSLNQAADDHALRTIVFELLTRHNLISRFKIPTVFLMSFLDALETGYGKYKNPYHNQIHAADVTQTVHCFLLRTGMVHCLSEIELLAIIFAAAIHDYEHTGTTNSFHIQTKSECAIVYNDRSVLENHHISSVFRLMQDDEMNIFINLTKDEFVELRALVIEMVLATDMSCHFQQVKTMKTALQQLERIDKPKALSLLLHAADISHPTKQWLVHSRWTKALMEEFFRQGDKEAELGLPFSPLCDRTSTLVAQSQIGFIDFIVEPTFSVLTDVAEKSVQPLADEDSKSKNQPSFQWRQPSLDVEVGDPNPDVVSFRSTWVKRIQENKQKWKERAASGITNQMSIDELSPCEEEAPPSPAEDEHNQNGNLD
# PDE9A, sequence (O76083 whole entry): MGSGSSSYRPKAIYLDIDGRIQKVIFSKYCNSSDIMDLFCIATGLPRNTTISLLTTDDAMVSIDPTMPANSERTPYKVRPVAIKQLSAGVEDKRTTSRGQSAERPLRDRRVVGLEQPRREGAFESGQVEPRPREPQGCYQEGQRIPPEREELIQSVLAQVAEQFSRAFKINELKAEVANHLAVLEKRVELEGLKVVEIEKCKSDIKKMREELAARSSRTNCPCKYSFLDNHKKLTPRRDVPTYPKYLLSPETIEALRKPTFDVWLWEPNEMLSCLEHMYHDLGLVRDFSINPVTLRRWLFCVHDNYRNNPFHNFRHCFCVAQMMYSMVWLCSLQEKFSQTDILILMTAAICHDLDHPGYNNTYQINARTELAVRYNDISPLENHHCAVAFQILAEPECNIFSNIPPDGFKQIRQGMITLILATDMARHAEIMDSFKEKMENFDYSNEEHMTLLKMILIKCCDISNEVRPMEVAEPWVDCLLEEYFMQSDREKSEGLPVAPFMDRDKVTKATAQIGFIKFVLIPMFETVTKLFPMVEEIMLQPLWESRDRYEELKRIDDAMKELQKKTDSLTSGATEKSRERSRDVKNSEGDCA
smiles,measurement,setting,value
"CSc1ccc(/C=C2/C(C)=C(CC(=O)O)c3cc(F)ccc32)cc1 [sulindac sulfide, Sulindac sulfide, reference compound]",IC50,"[1]; read-out: COX-1 inhibition IC50, purified ovine COX-1",2 µM
same,IC50,[2],133 µM
same,IC50,"[3]; Homo sapiens, U-937, 24 h, read-out: suppression of PGE2 production IC50",0.7 µM
same,apoptotic (TUNEL-positive) cells,[4]; 100 μmol/L,12%
same,IC50,[5],49 µM
same,IC50,[6],90 to 120 µM
Nc1nc2c(nc(Br)n2[C@@H]2O[C@@H]3COP(=O)(O)O[C@H]3[C@H]2O)c(=O)[nH]1 [8-bromo-cGMP],effect on β-catenin levels,[7],suppress β-catenin levels
CN1CC(=O)N2[C@H](c3ccc4c(c3)OCO4)c3[nH]c4ccccc4c3C[C@@H]2C1=O [tadalafil],concentrations required to inhibit tumor cell growth,[8],micromolar levels
same,concentrations required to inhibit PDE5 in cell-free assays,[9],nanomolar levels
CCCc1nn(C)c2c(=O)[nH]c(-c3cc(S(=O)(=O)N4CCN(C)CC4)ccc3OCC)nc12 [sildenafil],tumor cell growth inhibitory activity,[8],completely inactive
"CC1=C(CCNCc2ccccc2)c2cc(F)ccc2/C1=C\c1ccc([S+](C)[O-])cc1 (stereo not drawn) [SBA, (Z)-N-benzyl-2-(5-fluoro-2-methyl-1-(4-(methylsulfinyl)benzylidene)-1H-inden-3-yl)ethanamine]",IC50,[10],> 100 µM
same,IC50,"[10]; read-out: cAMP IC50, PDE 1C, cAMP substrate",> 100 µM
same,IC50,[11],> 100 µM
same,IC50,[1],> 200 µM
same,IC50,[12],9 µM
same,IC50,[13],> 100 µM
same,effect on intracellular cGMP (luminescence),[14],rapid and sustained increase in luminescence
same,IC50,[15],> 100 µM
same,IC50,"[15]; read-out: cAMP IC50, PDE 2A, cAMP substrate",> 100 µM
same,IC50,[2],> 200 µM
same,levels of cleaved caspase-3,[16],increased
same,fold higher IC50 in FHC than in colon tumor cell lines,[17]; FHC vs HT-29 and HCT 116,> 6 fold
same,IC50,"[17]; Homo sapiens, read-out: growth inhibition IC50",33 µM
same,β-catenin–mediated Tcf transcriptional activity,[18],significant decrease
same,suppression of PGE2 production,"[3]; LPS 10 μg/mL, 24 hours treatment",ineffective
same,IC50,[19],5 µM
same,time to increased phospho-VASP levels,[20],≤ 1 h
same,IC50,[21],> 100 µM
same,IC50,"[21]; read-out: cAMP IC50, PDE 11A, cAMP substrate",> 100 µM
same,expression of survivin,[22],decreased
same,IC50,[23],> 100 µM
same,IC50,"[23]; read-out: cAMP IC50, PDE 1A, cAMP substrate",> 100 µM
same,apoptotic (TUNEL-positive) cells,[4]; 50 μmol/L,75%
same,IC50,[24],> 100 µM
same,IC50,"[24]; read-out: cAMP IC50, PDE 1B, cAMP substrate",> 100 µM
same,time to reduced nuclear levels of β-catenin,[25],≤ 1 h
same,IC50,[26],75 µM
same,IC50,[27],> 100 µM
same,IC50,"[27]; read-out: cAMP IC50, PDE 3A, cAMP substrate",> 100 µM
same,IC50,[5],8 µM
same,inhibition at 50 µM,[28],86%
same,IC50,[29],> 100 µM
same,IC50,"[29]; read-out: cAMP IC50, PDE 3B, cAMP substrate",> 100 µM
same,IC50,[30],5 µM
same,IC50,[31],> 100 µM
same,IC50,[32],> 100 µM
same,IC50,[33],> 200 µM
same,IC50,[6],3 to 5 µM
